Consider 33 molecules from ChEMBL document CHEMBL1127531, “Selective type IV phosphodiesterase inhibitors as antiasthmatic agents. The syntheses and biological activities of 3-(cyclopentyloxy)-4-methoxybenzamides and analogues” (J Med Chem, 1994).

The target in one experiment is T1, Phosphodiesterase 4A (Sus scrofa, UniProt O77823).
T1 sequence (O77823 whole entry): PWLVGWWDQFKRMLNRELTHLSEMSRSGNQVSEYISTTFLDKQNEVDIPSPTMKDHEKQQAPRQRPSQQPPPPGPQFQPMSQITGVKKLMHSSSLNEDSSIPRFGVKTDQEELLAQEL
Kind of experiment: Inhibitory potency against pig aortic PDE IV. In short, it runs like this:
(§1)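 Pig aortic PDE isozymes were separated by DEAE-trisacryl anion-exchange chromatography. PDE III was assayed in the presence of rolipram (10 µM) and PDE IV in the presence of siguazodan (10 µM) to exclude cross-contamination.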
Take `COc1ccc(C(=O)Nc2c(C)nsc2C)cc1OC1CCCC1`: the IC50 (usually the concentration needed to halve the response being measured) worked out at 0.5 µM. Molecule `COc1ccc(C(=O)Nc2c(Cl)ncnc2Cl)cc1OC1CCCC1` yielded an IC50 of 0.4 µM. As for `COc1ccc(C(=O)Nc2c(Cl)cccc2Cl)cc1OC1CC2CCC1C2` (centres undefined), the IC50 was determined as 0.01 µM. The molecule `CCCCOc1cc(C(=O)Nc2c(Br)cncc2Br)ccc1OC` came in with an IC50 of 0.07 µM.

With `COc1ccc(C(=O)Nc2cccnc2)cc1OC1CCCC1`, the IC50 was determined as 0.55 µM. With `COc1ccc(C(=O)Nc2ccccc2Cl)cc1OC(=O)C1CCCC1`, the IC50 was > 1000 µM. Same read-out and setting: then `COc1ccc(C(=O)Nc2ncccc2Cl)cc1OC1CCCC1`, with 0.36 µM. As for `CCCCOc1cc(C(=O)Nc2c(F)cccc2F)ccc1OC`, the IC50 came out at 0.3 µM.

`COc1ccc(C(=O)Nc2cc(Cl)ccc2Cl)cc1OC1CCCC1` returned an IC50 of 0.5 µM. For the molecule `COc1ccc(C(=O)Nc2c(C)cncc2C)cc1OC1CCCC1`, the IC50 is 0.035 µM. The same measure, in the same setting: as for `COc1ccc(C(=O)Nc2c(F)cccc2F)cc1OC1CCCCC1`, the figure is 0.4 µM; as for `COc1ccc(C(=O)Nc2ccccc2Cl)cc1OC(C)=O`, 70 µM; as for `COc1ccc(C(=O)Nc2ccccc2C(C)=O)cc1OC1CCCC1`, 1.2 µM. `COc1ccc(C(=S)Nc2ccccc2Cl)cc1OC1CCCC1` returned an IC50 of 0.2 µM. `COc1ccc(C(=O)Nc2ccccc2[N+](=O)[O-])cc1OC1CCCC1` gave an IC50 of 0.25 µM. As for `COc1ccc(C(=O)Nc2cnccn2)cc1OC1CCCC1`, the IC50 came out at 0.25 µM.

Take `COc1ccc(C(=O)Nc2ccccc2Cl)cc1OC`: the IC50 was 0.65 µM.

For the molecule `COc1ccc(C(=O)Nc2c(F)cccc2F)cc1`, the IC50 amounted to 37 µM. On to `COc1ccc(C(=O)Nc2ccccc2C#N)cc1OC1CCCC1`, for which the IC50 was determined as 2.5 µM. `COc1ccc(C(=O)Nc2c(Br)cccc2Br)cc1OC1CCCC1` yielded an IC50 of 0.4 µM.

With `O=C(Nc1c(F)cccc1F)c1cccc(OC2CCCC2)c1`, the IC50 is 15 µM. The same measure, in the same setting: then `COc1ccc(C(=O)Nc2c(Br)cncc2Br)cc1OC1CCCC1`, with 0.007 µM; and `COc1ccc(C(=O)Nc2ccccc2Cl)cc1OC(=O)C(C)(C)C`, with > 1000 µM.

Consider `COc1ccc(C(=O)Nc2c(F)c(F)nc(F)c2Cl)cc1OC1CCCC1`, for which it took 0.1 µM to reach half-maximal inhibition (IC50). Molecule `COc1ccc(C(=O)Nc2c(C)nsc2C#N)cc1OC1CCCC1` returned an IC50 of 0.2 µM. On to `COc1ccc(C(=O)Nc2c(F)cnc(F)c2F)cc1OC1CCCC1`, for which the IC50 came out at 0.085 µM.

`COc1ccc(C(=O)Nc2cccc(C)c2)cc1OC1CCCC1`: 1 µM corresponded to half-maximal inhibition (IC50). `COc1ccc(C(=O)Nc2c(Cl)cncc2Cl)cc1OC` gave a half-inhibitory concentration (IC50) of 0.1 µM. In turn, `COc1ccc(C(=O)Nc2cnccc2Cl)cc1OC1CCCC1` showed an IC50 of 0.12 µM.

Molecule `COc1ccc(C(=O)Nc2ncccn2)cc1OC1CCCC1` yielded an IC50 of 3.5 µM. `COc1ccc(C(=O)Nc2c(C)noc2C)cc1OC1CCCC1`: the midpoint of inhibition, the IC50, lay at 0.45 µM. As to `COc1ccc(C(=O)Nc2c(Cl)cncc2Cl)cc1OC1CC2CCC1C2` (stereo in doubt; (+)16g), the IC50 amounted to 0.001 µM. `COc1ccc(C(=O)Nc2c(Cl)cncc2Cl)cc1OC1CC2CCC1C2` (stereo in doubt; (-)16f): the IC50 was found to be 0.001 µM.

Tested on in another experiment: not listed separately
The experiment in a line: Inhibitory potency against pig aortic PDE III. More on the design: species or system Sus scrofa. In short, it runs like this:
as §1
Consider `COc1ccc(C(=O)Nc2cc(Cl)ccc2Cl)cc1OC1CCCC1`, for which the IC50 was > 200 µM. Regarding `COc1ccc(C(=O)Nc2ccccc2C(C)=O)cc1OC1CCCC1`, the IC50 was > 40 µM.

In the case of `COc1ccc(C(=O)Nc2ccccc2[N+](=O)[O-])cc1OC1CCCC1`, the IC50 is > 200 µM. Regarding `COc1ccc(C(=O)Nc2ccccc2C#N)cc1OC1CCCC1`, half-maximal inhibition (IC50) was put at 9.5 µM. Take `COc1ccc(C(=O)Nc2c(Br)cccc2Br)cc1OC1CCCC1`: the IC50 is > 1000 µM. The same measure, in the same setting: then `COc1ccc(C(=O)Nc2cccc(C)c2)cc1OC1CCCC1`, with > 200 µM.
